Measured values as given in ChEMBL document CHEMBL2169774, “Stabilization and structural alteration of the G-quadruplex DNA made from the human telomeric repeat mediated by Tröger's base based novel benzimidazole derivatives” (J Med Chem, 2012).
Calls of active or inactive are those of the source. The calls are words filed in the database; no cut-off is given here.

Experiments:
Nucleic Acid [1] = test: Ratio of Kapp for human d[G3(T2AG3)3] G-quadruplex DNA to Kapp for calf thymus duplex DNA; format: nucleic-acid assay
Summary of the method: (§1)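 UV–vis absorption titration of ligand with preformed Hum21 G4DNA, or with calf thymus duplex DNA. Hypochromicity data were converted to Scatchard plots, and the apparent association constant was obtained by linear fitting.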

NIH3T3 [2] = test: Cytotoxicity in mouse NIH/3T3 cells at 4 uM up to 15 days […]; format: cell-based; conditions: nih3t3, 360 h
Summary of the method: (§2)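 Long-term proliferation: HeLa, A549 or NIH3T3 cells were seeded at 5.0 × 10⁴/well. They were exposed to 4 μM ligand, or 0.1% DMSO as vehicle, every 5 days. Cells were counted and reseeded at half the population over 15 days, and population versus time was plotted.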

A549 [3] = test: Cytotoxicity in human A549 cells at 4 uM up to 15 days […]; format: functional; summary of the method: as §2
Nucleic Acid [4] = test: Binding affinity to human d[G3(T2AG3)3] G-quadruplex DNA in 100 mM KCl buffer by CD spectroscopy; format: nucleic-acid assay
Summary of the method: (§3)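 CD spectral titration of preformed Hum21 G4DNA (4 μM) in 10 mM Tris-HCl, 100 mM KCl, 0.1 mM EDTA, pH 7.4. Ligand was added at 0–160 μM in 20 μM increments. The induced CD band was followed.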

Nucleic Acid [5] = test: Binding affinity to human d[G3(T2AG3)3] G-quadruplex DNA assessed as change in melting temperature at 20 uM in KCl buffer using compound which is heated to 90 degC for 5 mins followed by slow cooling; format: nucleic-acid assay
Summary of the method: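 Hum21 (2 μM) was folded in KCl buffer (10 mM Tris-HCl, 100 mM KCl, 0.1 mM EDTA) with ligand present at r = 10, by heating to 90 °C for 5 min and cooling slowly. CD melting was read at 266 nm. ΔTm is taken against free G4DNA, mean of two experiments.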

Nucleic Acid [6] = test: Binding affinity to human d[G3(T2AG3)3] G-quadruplex DNA assessed as change in structure in CD spectral profile in LiCl buffer by CD spectroscopy; format: nucleic-acid assay
Summary of the method: (§4)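 Hum21 G4DNA (4 μM strand) was preformed in 10 mM Tris-HCl with 100 mM LiCl and 0.1 mM EDTA, pH 7.4. It was then titrated with ligand and CD spectra were recorded.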

HEK-293T = test: Cytotoxicity in transformed HEK293T cells incubated for 6 to 48 hrs by MTT assay; format: functional, cell-based; conditions: Homo sapiens
Summary of the method: (§5)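 HEK293 and HEK293T cells were seeded at 8.0 × 10³/well and run as in the short-term MTT protocol: treatment in 0.2% FBS, then medium change and 595 nm formazan read-out. Figure data reflect 48 h exposure, six replicates per point.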

HEK293 = test: Cytotoxicity in HEK293 cells incubated for 6 to 48 hrs by MTT assay; format: cell-based; conditions: human; summary of the method: as §5
HeLa [7] = test: Cytotoxicity in human HeLa cells at 4 uM up to 15 days by […]; format: functional; summary of the method: as §2
NIH3T3 [8] = test: Cytotoxicity in mouse NIH/3T3 cells incubated for 6 to 48 hrs by MTT assay; format: cell-based
Summary of the method: (§6)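 HeLa, A549 or NIH3T3 cells (15.0 × 10³/well) were grown 24 h to 70% confluency. Ligand was applied at various concentrations in 0.2% FBS for 6 or 48 h at 37 °C. Medium was then replaced with DMEM/10% FBS and growth continued 42 h. MTT was added for 4 h and formazan dissolved in DMSO. Absorbance read at 595 nm, in triplicate, viability normalized to untreated cells.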

A549 [9] = test: Cytotoxicity in human A549 cells incubated for 6 to 48 hrs by MTT assay; format: functional, cell-based; summary of the method: as §6
HeLa [10] = test: Cytotoxicity in human HeLa cells incubated for 6 to 48 hrs by MTT assay; format: functional, cell-based; summary of the method: as §6
[11] = target: Telomerase reverse transcriptase (Homo sapiens, UniProt O14746); test: Inhibition of telomerase extracted from human A549 cells by TRAP-LIG assay; format: cell-free
Sequence of Telomerase reverse transcriptase (O14746 whole entry): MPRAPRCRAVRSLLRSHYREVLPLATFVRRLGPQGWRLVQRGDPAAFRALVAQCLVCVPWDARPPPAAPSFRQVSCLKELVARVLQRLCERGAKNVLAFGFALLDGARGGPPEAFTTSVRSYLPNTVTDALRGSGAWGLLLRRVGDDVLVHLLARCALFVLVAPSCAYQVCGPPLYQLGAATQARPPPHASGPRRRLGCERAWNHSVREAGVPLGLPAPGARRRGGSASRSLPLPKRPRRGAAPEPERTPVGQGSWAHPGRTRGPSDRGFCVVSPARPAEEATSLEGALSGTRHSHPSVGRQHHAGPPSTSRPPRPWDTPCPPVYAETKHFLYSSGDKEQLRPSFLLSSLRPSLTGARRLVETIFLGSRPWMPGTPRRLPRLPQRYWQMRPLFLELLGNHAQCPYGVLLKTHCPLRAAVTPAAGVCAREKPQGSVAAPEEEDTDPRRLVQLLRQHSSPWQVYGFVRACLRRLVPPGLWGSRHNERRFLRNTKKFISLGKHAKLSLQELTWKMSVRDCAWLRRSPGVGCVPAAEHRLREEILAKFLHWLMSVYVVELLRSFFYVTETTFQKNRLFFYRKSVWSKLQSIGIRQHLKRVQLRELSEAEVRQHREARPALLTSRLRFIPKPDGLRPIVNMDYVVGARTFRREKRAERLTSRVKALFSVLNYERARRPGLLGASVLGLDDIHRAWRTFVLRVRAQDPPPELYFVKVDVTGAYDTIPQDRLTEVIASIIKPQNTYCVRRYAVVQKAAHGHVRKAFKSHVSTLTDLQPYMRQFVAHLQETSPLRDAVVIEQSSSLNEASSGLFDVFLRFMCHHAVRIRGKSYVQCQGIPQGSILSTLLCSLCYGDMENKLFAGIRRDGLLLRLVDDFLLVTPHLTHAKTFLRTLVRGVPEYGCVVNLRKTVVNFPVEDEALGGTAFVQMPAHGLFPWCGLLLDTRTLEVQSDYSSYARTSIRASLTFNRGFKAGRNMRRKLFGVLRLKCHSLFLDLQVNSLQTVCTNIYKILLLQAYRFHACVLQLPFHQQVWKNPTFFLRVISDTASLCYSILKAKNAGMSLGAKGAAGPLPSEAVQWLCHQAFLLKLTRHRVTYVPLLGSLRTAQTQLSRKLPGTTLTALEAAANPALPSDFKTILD
Summary of the method: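 Three-step TRAP-LIG assay with A549 protein extract (500 ng/sample) and TS primer in TRAP buffer (pH 8.3, 68 mM KCl), ligand at 5–60 μM. Elongation ran at 30 °C for 10 min. Ligand was then removed on a spin column. PCR with ACX primer ran 30 cycles. Products were resolved on 10% PAGE and read by phosphorimager. IC50 is the mean of three experiments.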

Nucleic Acid [12] = test: Induction of topology changes in human d[G3(T2AG3)3] G-quadruplex DNA in 100 uM KCl buffer by EMSA method; format: nucleic-acid assay; conditions: in the assay text read “100 mM KCl” for “100 uM KCl”
Summary of the method: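 5′-32P-labelled Hum21 G4DNA (5 μM) was used under two conditions. In one, it was preformed in 100 mM KCl and then given ligand (25 μM). In the other, it was folded with ligand (15–60 μM) by heating at 90 °C for 5 min and slow cooling in 100 mM KCl. Samples were run on native polyacrylamide gel with a dT20 mobility marker.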

Nucleic Acid [13] = test: Binding affinity to human d[G3(T2AG3)3] G-quadruplex DNA by UV-vis titration based assay; format: nucleic-acid assay; summary of the method: as §1
Nucleic Acid [14] = test: Binding affinity to human d[G3(T2AG3)3] G-quadruplex DNA assessed as change in melting temperature at 20 uM in KCl buffer; format: nucleic-acid assay
Summary of the method: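 CD melting of preformed Hum21 G4DNA (2 μM) in 10 mM Tris-HCl, 100 mM KCl, 0.1 mM EDTA, read at 292 nm. Ligand added at r = 10. ΔTm is bound minus free Tm, average of two runs.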

Nucleic Acid [15] = test: Binding affinity to human d[G3(T2AG3)3] G-quadruplex DNA assessed as change in melting temperature at 20 uM in NaCl buffer; format: nucleic-acid assay
Summary of the method: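 CD melting at 295 nm of Hum21 G4DNA (2 μM strand) preformed in 10 mM Tris-HCl, 100 mM NaCl, 0.1 mM EDTA. Ligand at r = 10. ΔTm is complexed minus free Tm, mean of two experiments.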

Nucleic Acid [16] = test: Binding affinity to human d[G3(T2AG3)3] G-quadruplex DNA assessed as change in melting temperature at 10 uM in LiCl-Na buffer; format: nucleic-acid assay
Summary of the method: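 CD melting of Hum21 G4DNA (4 μM strand) preformed by heating at 90 °C for 5 min then slow cooling over 24 h in 100 mM LiCl, 10 mM sodium cacodylate, 0.1 mM EDTA, pH 7.4. Ligand added at [ligand]/[DNA] r = 5. Melting followed at 295 nm. ΔTm is ligand-bound minus free Tm, average of two runs.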

Nucleic Acid [17] = test: Binding affinity to human d[G3(T2AG3)3] G-quadruplex DNA assessed formation of G-quadruplex parallel strands in 100 mM KCl buffer by CD spectroscopy; format: nucleic-acid assay
Summary of the method: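 Hum21 (4 μM strand) was heated at 90 °C for 5 min together with ligand (40 μM), then cooled slowly in 100 mM KCl buffer (10 mM Tris-HCl, 0.1 mM EDTA, pH 7.4). CD spectra were recorded to assign parallel or antiparallel topology.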

Nucleic Acid [18] = test: Binding affinity to human d[G3(T2AG3)3] G-quadruplex DNA assessed as change in structure in CD spectral profile in 100 mM KCl buffer by CD spectroscopy; format: nucleic-acid assay; summary of the method: as §3
Nucleic Acid [19] = test: Binding affinity to human d[G3(T2AG3)3] G-quadruplex DNA in LiCl buffer by CD spectroscopy; format: nucleic-acid assay; summary of the method: as §4
Nucleic Acid [20] = test: Binding affinity to human d[G3(T2AG3)3] G-quadruplex DNA in LiCl+ Na+ buffer by CD spectroscopy; format: nucleic-acid assay
Summary of the method: (§7)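 CD titration of preformed Hum21 G4DNA (4 μM) in 100 mM LiCl, 10 mM sodium cacodylate, 0.1 mM EDTA, pH 7.4. Ligand was added stepwise from 0 to 160 μM in 20 μM steps. Peaks at 250 and 295 nm and the induced CD band were monitored.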

Nucleic Acid [21] = test: Binding affinity to human d[G3(T2AG3)3] G-quadruplex DNA assessed as change in structure in CD spectral profile in LiCl+ Na+ buffer by CD spectroscopy; format: nucleic-acid assay; summary of the method: as §7

SMILES | Ratio (Nucleic Acid [1]) | Activity (NIH3T3 [2]) | Activity (A549 [3]) | Activity (Nucleic Acid [4]) | ΔTm (Nucleic Acid [5]) | Activity (Nucleic Acid [6]) | Activity (HEK-293T) | Activity (HEK293) | Activity (HeLa [7]) | Activity (NIH3T3 [8]) | Activity (A549 [9]) | Activity (HeLa [10]) | IC50 [11] | Activity (Nucleic Acid [12]) | Kapp (Nucleic Acid [13]) | ΔTm (Nucleic Acid [14]) | ΔTm (Nucleic Acid [15]) | ΔTm (Nucleic Acid [16]) | Activity (Nucleic Acid [17]) | Activity (Nucleic Acid [18]) | further results
OCCN1CCN(c2ccc3nc(-c4ccc5c(c4)CN4CN5Cc5cc(-c6nc7ccc(N8CCN(CCO)CC8)cc7[nH]6)ccc54)[nH]c3c2)CC1 | 100 | Toxic | Active | Active | 17 °C | inactive | Active | Toxic | Active | Toxic | Active | Active | 14.5 µM | Active | 4.2 ×10⁵ /M | 10 °C | 11 °C | 9.5 °C | Active | inactive | Activity (A549 [3]; record 2): 100%; Activity (Nucleic Acid [19]): Active; Activity (Nucleic Acid [20]): Active; Activity (Nucleic Acid [21]): inactive
CN1CCN(c2ccc3nc(-c4ccc5c(c4)CN4CN5Cc5cc(-c6nc7ccc(N8CCN(C)CC8)cc7[nH]6)ccc54)[nH]c3c2)CC1 | 100 | Toxic | 100% | Active | 15 °C | inactive | Active | Toxic | 100% | Toxic | Active | Active | 34.7 µM | inactive | 1.4 ×10⁵ /M | 8 °C | 9 °C | 9.3 °C | Active | inactive | Activity (Nucleic Acid [19]): Active; Activity (Nucleic Acid [20]): Active; Activity (Nucleic Acid [21]): inactive
